SUMO1 PPI mod: modulators of SUMO1 protein-protein interactions, primary screen, biochemical, uHTS; Small ubiquitin-related modifier 1 (Homo sapiens), P63165; SUMO1 binding to a labelled peptide, TR-FRET, 1 h; inhibition, % at 20 µM; 0.33% of 360,000 active; AID 602429, 2012; in the data active = inhibition above about 37%
STEP block: STEP phosphatase inhibitors, primary screen, biochemical, fluorescence intensity, uHTS; Tyrosine-protein phosphatase non-receptor type 5 (Homo sapiens), P54829; recombinant STEP, OMFP fluorogenic substrate; inhibition, % at 20 µM; 0.25% of 360,000 active;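 active = inhibition at 20 µM, scaled per plate between control wells, above about 37%, limit read from the data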;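 also: 0% = DMSO with enzyme and substrate and 100% = substrate only without enzyme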
Target sequence (P54829 whole entry, looked up): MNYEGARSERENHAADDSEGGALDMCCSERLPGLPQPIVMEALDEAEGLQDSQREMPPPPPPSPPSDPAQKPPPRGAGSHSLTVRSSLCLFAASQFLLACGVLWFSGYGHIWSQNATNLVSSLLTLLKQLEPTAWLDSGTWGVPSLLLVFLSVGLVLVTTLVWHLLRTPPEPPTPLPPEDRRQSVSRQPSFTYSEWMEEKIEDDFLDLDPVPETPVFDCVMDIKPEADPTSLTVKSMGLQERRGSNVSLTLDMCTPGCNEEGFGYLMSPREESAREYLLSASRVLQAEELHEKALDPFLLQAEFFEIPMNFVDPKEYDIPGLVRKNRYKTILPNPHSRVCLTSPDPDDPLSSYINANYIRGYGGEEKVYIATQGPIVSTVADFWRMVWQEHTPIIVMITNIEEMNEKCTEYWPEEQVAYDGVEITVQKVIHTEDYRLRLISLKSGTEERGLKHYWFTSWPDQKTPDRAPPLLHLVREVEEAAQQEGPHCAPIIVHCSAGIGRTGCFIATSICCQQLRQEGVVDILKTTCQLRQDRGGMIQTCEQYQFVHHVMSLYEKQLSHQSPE
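material = STEP tyrosine phosphatase | reagent = fluorogenic phosphatase substrate OMFP at 25 µM final | doses = single compound dose of 20 µM, 1% DMSO final | schedule = 20 min reaction, room temperature, in the dark | measured by = fluorescence, 480/540 nm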
Scp1 inh: Scp-1 phosphatase inhibitors, primary screen, biochemical, colorimetric, uHTS; Carboxy-terminal domain RNA polymerase II polypeptide A small phosphatase 1 (Homo …; Recombinant Scp1, phosphopeptide, malachite green phosphate absorbance; inhibition, % at 20 µM; 0.88% of 340,000 active; AID 493091, 2011;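 active = inhibition above about 50% at 20 µM, limit read from the data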;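 also: plate controls were DMSO wells with enzyme for no effect and wells lacking enzyme for full effect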
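assay system = SCP-1 phosphatase catalytic domain, residues 76-261 | buffer or medium = 50 mM Tris acetate pH 5.5, 0.005% Tween-20, 10 mM MgCl2 | incubation = enzyme reaction 45 min at room temperature, colour 5 min, stabilisation 30 min | signal = Phosphate-binding colour reagent, absorbance read at 630 nm | measure = % inhibition at 20 µM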
DNMT1 block: human DNMT1 methyltransferase inhibitors, primary screen, biochemical, molecular beacon, fluorescence, HinP1I cleavage, uHTS | 0.83% of 360,000 active | inhibition (reported as % activation of signal), % at 10 µM; in the data active = inhibition above about 50%
LMPTP inh: LMPTP phosphatase inhibitors, primary screen, biochemical, fluorescence intensity, uHTS; Low molecular weight phosphotyrosine protein phosphatase (Homo sapiens), P24666; recombinant LMPTP-A, OMFP fluorogenic substrate; inhibition, % at 20 µM; 0.22% of 360,000 active; AID 651560, 2012;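 active = compounds that cut the enzyme signal by at least half of the control window in the single-dose screen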;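 also: plate controls were DMSO wells with enzyme plus substrate for no effect and substrate without enzyme for full effect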
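Test system – LMPTP-A enzyme · Amount – LMPTP-A at 0.625 nM final in the reaction · Buffer or medium – Bis-Tris pH 6.0, DTT, detergent · Reagent – OMFP 400 µM · Doses – single 20 µM dose · Schedule – reaction 50 min, room temperature, dark · Detection – fluorescence intensity of OMFP turnover product · Evaluation – percent inhibition versus substrate-only and uninhibited controls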
Scp1 confirm: Scp-1 phosphatase inhibitors, retest, confirmation, biochemical, colorimetric, single concentration; recombinant SCP-1 catalytic domain, phosphate release, malachite green absorbance; inhibition, % at 20 µM; shares compounds with Scp1 inh; 61% of 2,500 active;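 also: plate controls were DMSO with enzyme for no effect and buffer wells lacking enzyme for full effect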
Scp-1 MG ctr: colorimetric readout interference by compounds, confirmation, artefact control for Scp-1 inhibitor project, biochemical, single concentration; shares compounds with Scp1 inh; Colorimetric interference counterscreen, malachite green absorbance 630 nm; apparent inhibition (interference), % at 20 µM; 2,500 tested, under 10 active; AID 540313, 2011;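 also: compounds added after enzyme reaction finished so only phosphate colour detection is probed; plate controls were DMSO wells with completed Scp-1 reaction for no effect and substrate wells lacking enzyme for full effect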
Scp-1 Tm shift: Scp-1 binding by thermal shift, confirmation, orthogonal assay for Scp-1 inhibitor project, biophysical, differential scanning fluorimetry; thermal shift relative to vanadate control, % at 40 µM; 25% of 1,500 active; shares compounds with Scp1 inh; AID 540329, 2011; Recombinant SCP1, Sypro Orange thermal shift Tm;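 active = substances whose mean melting-temperature shift, as a percentage of the reference inhibitor's shift, reaches about 5.3%, limit read from the data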;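 also: 0% = Tm of DMSO wells and 100% = Tm with sodium orthovanadate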
An asterisk follows results filed as active; . = no result given. This is a sample that favours compounds with a hit; in the whole collection about 1.7% have one here.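 The calls were made as follows, unless noted: active = inhibition of at least 30% at 20 µM; inactive = the rest.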

SMILES	SUMO1 PPI mod	STEP block	Scp1 inh	DNMT1 block	LMPTP inh	Scp1 confirm	Scp-1 MG ctr	others
Cc1ccc(C)c(NC(=O)CSc2n[nH]c(-c3ccccn3)n2)c1	-2	1	-1	2	0	.	.
Cc1nc(NC(=O)COC(=O)C2CC2C)c(Cl)cc1Cl (stereo not drawn)	7	0	51*	2	0	-3	-16
COc1cccc(C2c3c(-c4ccccc4)n[nH]c3C(=O)N2c2ccc(C(=O)O)cc2)c1 (stereo not drawn)	10	3	53*	2	-1	52*	-21	Scp-1 Tm shift=24*
COc1ccc(NC(=O)c2cc(C3CCCCN3C(=O)c3cc(C(C)(C)C)nn3C)on2)c(C)c1 (stereo not drawn)	5	0	.	5	-1	.	.
c1ccc2c(c1)nc(N1CCCCCC1)c1ccccc12	-1	0	112*	0	2	97*	-1	Scp-1 Tm shift=-7
Cc1ccc(NC(=O)c2ccc(S(=O)(=O)N3CCCC3)cc2)cc1	2	-5	-4	3	1	.	.
COc1cc(C(=O)N/N=C/c2cc([N+](=O)[O-])cs2)cc(OC)c1OC	-22	1	0	1	2	.	.
O=C(CSc1nnc(CNC(=O)c2c(F)cccc2F)o1)NCc1ccco1	6	2	68*	10	2	33*	3	Scp-1 Tm shift=-22
COCc1nc2c([nH]1)c(=O)n(C)c(=O)n2CC(C)C	3	1	-4	1	0	.	.
C[C@H](CO)N1C[C@H](C)[C@@H](CN(C)C(=O)Nc2ccc3c(c2)OCO3)Oc2ccc(NS(=O)(=O)c3cn(C)cn3)cc2C1=O	4	0	69*	5	0	-8	-20
O=C(/C=C/c1ccco1)NCC(=O)N/N=C/c1ccc([N+](=O)[O-])cc1	-15	4	76*	40	38	79*	-3	Scp-1 Tm shift=6.6*
Cn1c2ccccc2c(=O)c2ccc(C#Cc3ccccn3)cc21	.	.	22	.	.	.	.
Cn1c(SCC(=O)NCc2ccco2)nnc1-c1ccc(S(=O)(=O)N2CCOCC2)cc1	5	2	65*	13	0	49*	-17	Scp-1 Tm shift=-4
CC(=O)c1ccc(NC(=O)CN2C(=O)COc3ccc(S(=O)(=O)N4CCCC4)cc32)cc1	3	-2	69*	3	-1	47*	-8	Scp-1 Tm shift=12*
Cc1ccccc1C(=O)Nc1ccc(C(=O)N/N=C/c2ccc(F)cc2)cc1	-3	12	91*	26	2	28	-13
Nn1c(SCC(=O)Nc2ccccc2Br)nnc1-c1ccco1	2	-2	-11	-1	0	.	.
Cc1nc(CC(=O)N2CCN(c3cccc(C)c3C)CC2)cs1	2	2	-9	0	-1	.	.
O=C(CCCN1C(=O)/C(=C\c2ccccc2)SC1=S)Nc1ccc(C(=O)O)cc1	-23	1	1	1	2	.	.
O=C(CSc1ccsc1[N+](=O)[O-])NCc1ccccc1	-21	8	0	-2	1	.	.
CCC(C)(C)n1nnnc1C(c1ccc(C)cc1)N1CCN(Cc2ccc3c(c2)OCO3)CC1 (stereo not drawn)	1	-11	66*	2	-1	-17	-21
CC(=O)Nc1ccc(S(=O)(=O)N(C)CC(=O)OCC(=O)N2CCN(C(=O)c3ccco3)CC2)cc1	3	2	74*	13	0	71*	-7	Scp-1 Tm shift=5
CC(C)(C)c1ccc(CS(=O)(=O)CC(O)CN2CCCC2=O)cc1 (stereo not drawn)	-2	2	1	1	-2	.	.
COc1ccc(/C=C(\C#N)C(=O)Nc2ccc3[nH]c(=O)[nH]c3c2)cc1	-2	4	111*	24	32	66*	-14	Scp-1 Tm shift=-5
Cn1c(=O)oc2cc(S(=O)(=O)Nc3ccc(Cl)cc3)ccc21	-3	2	-4	1	0	.	.

Assay outcomes (PubChem BioAssay)
